Data on two compounds can be found in ChEMBL document CHEMBL2311296, “Discovery of a potent and isoform-selective targeted covalent inhibitor of the lipid kinase PI3Kα” (J Med Chem, 2013).

In general, GI50 refers to the concentration that inhibits growth by half. The IC50 is the midpoint of a concentration-inhibition curve. A low value points to higher potency.

Active and inactive are the calls of the source. The calls are words filed in the database; no cut-off is given here. Where only a bound is given, the exact number is not on record here.

The target of series [1] is T1, Phosphatidylinositol 4,5-bisphosphate 3-kinase catalytic subunit beta isoform (Homo sapiens, UniProt P42338). As to the kind of experiment: Binding affinity to human PI3Kbeta after 1 hr by MALDI TOF/TOF mass spectrometry. A digest of the protocol: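 Compound incubated with recombinant PI3K isoform enzyme at a 10:1 compound-to-enzyme molar ratio, room temperature, 1 h; covalent adduct formation read by mass spectrometry.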

Series [2] relates to Mus musculus. Briefly: In vivo inhibition of PI3Kalpha in nude nu/nu mouse assessed as free P110alpha levels at 100 mg/kg, ip qd administered for 5 consecutive days measured 1 to 4 hrs post last dose by immunoblot method. It counts as functional, organism-based. The arrangement: dose 100 mg/kg. A digest of the protocol: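 Female nu/nu mice (n = 3/group) dosed ip at 100 mg/kg once daily for 5 days. Spleens harvested 1, 4 and 24 h after the last dose and homogenized. Lysate (150 μg protein) incubated with a biotinylated covalent probe at 1 μM for 1 h at RT, then immunoprecipitated with anti-p110α overnight at 4 °C. Immunoblot: streptavidin signal normalized to total p110α, expressed as % of vehicle.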

Series [3] deals with Mus musculus. As to the kind of experiment: In vivo inhibition of PI3Kalpha in nude nu/nu mouse spleen assessed as inhibition of Akt Ser473 phosphorylation at 100 mg/kg, ip qd administered for 5 consecutive days measured 1 to 4 hrs post last dose by immunoblotting method. It counts as functional, organism-based. The arrangement: dose 100 mg/kg. A digest of the protocol:
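Female nu/nu mice (n = 3/group) dosed ip at 100 mg/kg once daily for 5 days. Spleens collected 1, 4 and 24 h post last dose, frozen, then homogenized in extraction buffer with protease and phosphatase inhibitors. Lysates immunoblotted for P-Akt Ser473.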

The next series concerns MCF7. Briefly: Growth inhibition of human MCF7 cells assessed as cell viability after 96 hrs by Cell Titre Glo assay. It counts as functional. To be noted: MCF7, 96 h.
Another series concerns SK-OV-3. Briefly: Growth inhibition of human SKOV3 cells assessed as cell viability after 96 hrs by Cell Titre Glo assay. Format: functional. Conditions: SK-OV-3, 96 h.
The test system of a further series is Plasma. As to the kind of experiment: Plasma protein binding in human albumin-depleted plasma after 1 to 3 hrs by MALDI TOF/TOF mass spectrometry. Format: ADME, cell-free. A digest of the protocol: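 Human plasma albumin-depleted, not fully, and diluted to 1 mg/mL. A 10 mM DMSO compound stock diluted 1:10 into it; incubated at 37 °C for 1 or 3 h. Samples desalted on C4 tips and analysed by MALDI TOF/TOF (sinapinic acid matrix, ovalbumin internal standard) for mass shifts.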

For another series, the target named is T2, Sphingosine kinase 2 (Homo sapiens, UniProt Q9NRA0).
T2 sequence (Q9NRA0 whole entry): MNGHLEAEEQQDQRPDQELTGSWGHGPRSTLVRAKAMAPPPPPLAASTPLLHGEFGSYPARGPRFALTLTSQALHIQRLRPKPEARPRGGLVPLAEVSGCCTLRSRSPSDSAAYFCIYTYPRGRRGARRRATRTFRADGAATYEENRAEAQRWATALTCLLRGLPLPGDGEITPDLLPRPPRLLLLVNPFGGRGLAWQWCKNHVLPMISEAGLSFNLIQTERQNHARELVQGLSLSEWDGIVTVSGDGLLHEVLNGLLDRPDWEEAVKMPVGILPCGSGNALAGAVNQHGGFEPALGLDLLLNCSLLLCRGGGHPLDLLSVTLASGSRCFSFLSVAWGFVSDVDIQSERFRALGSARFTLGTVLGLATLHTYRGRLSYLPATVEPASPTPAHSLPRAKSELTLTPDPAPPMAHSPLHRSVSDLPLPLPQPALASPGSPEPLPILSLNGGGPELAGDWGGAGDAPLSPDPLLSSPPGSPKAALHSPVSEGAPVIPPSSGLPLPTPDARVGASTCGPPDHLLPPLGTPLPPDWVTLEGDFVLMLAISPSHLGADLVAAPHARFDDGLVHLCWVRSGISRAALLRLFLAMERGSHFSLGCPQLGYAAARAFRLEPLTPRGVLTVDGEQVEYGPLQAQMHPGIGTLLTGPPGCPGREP
Briefly: Inhibition of SPHK2 (unknown origin) by ADP-GLO assay. A digest of the protocol:
(§1)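 Reaction Biology panel using ADP-Glo format at 10 μM ATP. Substrate was sphingosine for SPHK1 and SPHK2, and phosphatidylinositol for the other enzymes.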
For orientation: ADP-Glo turns the ADP formed in a reaction into a luminescent signal.

The target in another series is Sphingosine kinase 1 (Homo sapiens, UniProt Q9NYA1). As to the kind of experiment: Inhibition of SPHK1 (unknown origin) by ADP-GLO assay. A digest of the protocol:
as §1

Series [4] concerns the target Phosphatidylinositol 4-kinase alpha (Homo sapiens, UniProt P42356). As to the kind of experiment: Inhibition of PI4Kalpha (unknown origin) by ADP-GLO assay. A digest of the protocol: as §1
The target of series [5] is Phosphatidylinositol 4-kinase beta (Homo sapiens, UniProt Q9UBF8). Briefly: Inhibition of PI4Kbeta (unknown origin) by ADP-GLO assay. A digest of the protocol:
as §1

The target in series [6] is Phosphatidylinositol 3-kinase catalytic subunit type 3 (Homo sapiens, UniProt Q8NEB9). As to the kind of experiment: Inhibition of PI3KC3 (unknown origin) by ADP-GLO assay. A digest of the protocol: as §1
Chain of Phosphatidylinositol 3-kinase catalytic subunit type 3 (Q8NEB9 whole entry, the tested form may be a part): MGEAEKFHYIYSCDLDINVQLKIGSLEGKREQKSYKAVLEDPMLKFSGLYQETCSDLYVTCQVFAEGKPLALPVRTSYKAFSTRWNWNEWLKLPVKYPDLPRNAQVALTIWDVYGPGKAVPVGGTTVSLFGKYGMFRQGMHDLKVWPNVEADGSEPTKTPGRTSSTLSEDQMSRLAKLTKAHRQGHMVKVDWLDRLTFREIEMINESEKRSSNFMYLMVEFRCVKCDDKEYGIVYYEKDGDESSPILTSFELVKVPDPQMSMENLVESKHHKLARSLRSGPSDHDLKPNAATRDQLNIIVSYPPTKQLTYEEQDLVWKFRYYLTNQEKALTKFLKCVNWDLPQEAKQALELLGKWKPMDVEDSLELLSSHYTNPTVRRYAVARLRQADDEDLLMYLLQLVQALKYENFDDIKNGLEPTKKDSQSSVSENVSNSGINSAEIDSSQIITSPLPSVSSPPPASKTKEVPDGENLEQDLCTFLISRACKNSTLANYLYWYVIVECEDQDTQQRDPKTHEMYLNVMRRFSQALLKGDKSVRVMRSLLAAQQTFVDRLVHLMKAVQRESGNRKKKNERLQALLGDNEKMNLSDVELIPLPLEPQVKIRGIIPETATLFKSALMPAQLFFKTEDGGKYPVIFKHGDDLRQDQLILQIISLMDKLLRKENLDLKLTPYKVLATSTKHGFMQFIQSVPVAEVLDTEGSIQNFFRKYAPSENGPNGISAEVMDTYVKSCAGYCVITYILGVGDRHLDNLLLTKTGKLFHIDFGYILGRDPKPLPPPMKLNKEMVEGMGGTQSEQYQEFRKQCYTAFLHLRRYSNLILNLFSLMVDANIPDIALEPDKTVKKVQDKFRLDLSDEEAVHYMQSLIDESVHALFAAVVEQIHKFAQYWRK
Series [7] addresses Phosphatidylinositol 4-phosphate 3-kinase C2 domain-containing subunit alpha (Homo sapiens, UniProt O00443). Briefly: Inhibition of PI3KC2A (unknown origin) by ADP-GLO assay. A digest of the protocol: as §1
In series [8] the target is T3, Phosphatidylinositol 4,5-bisphosphate 3-kinase catalytic subunit delta isoform (Homo sapiens, UniProt O00329).
T3 sequence (O00329 whole entry): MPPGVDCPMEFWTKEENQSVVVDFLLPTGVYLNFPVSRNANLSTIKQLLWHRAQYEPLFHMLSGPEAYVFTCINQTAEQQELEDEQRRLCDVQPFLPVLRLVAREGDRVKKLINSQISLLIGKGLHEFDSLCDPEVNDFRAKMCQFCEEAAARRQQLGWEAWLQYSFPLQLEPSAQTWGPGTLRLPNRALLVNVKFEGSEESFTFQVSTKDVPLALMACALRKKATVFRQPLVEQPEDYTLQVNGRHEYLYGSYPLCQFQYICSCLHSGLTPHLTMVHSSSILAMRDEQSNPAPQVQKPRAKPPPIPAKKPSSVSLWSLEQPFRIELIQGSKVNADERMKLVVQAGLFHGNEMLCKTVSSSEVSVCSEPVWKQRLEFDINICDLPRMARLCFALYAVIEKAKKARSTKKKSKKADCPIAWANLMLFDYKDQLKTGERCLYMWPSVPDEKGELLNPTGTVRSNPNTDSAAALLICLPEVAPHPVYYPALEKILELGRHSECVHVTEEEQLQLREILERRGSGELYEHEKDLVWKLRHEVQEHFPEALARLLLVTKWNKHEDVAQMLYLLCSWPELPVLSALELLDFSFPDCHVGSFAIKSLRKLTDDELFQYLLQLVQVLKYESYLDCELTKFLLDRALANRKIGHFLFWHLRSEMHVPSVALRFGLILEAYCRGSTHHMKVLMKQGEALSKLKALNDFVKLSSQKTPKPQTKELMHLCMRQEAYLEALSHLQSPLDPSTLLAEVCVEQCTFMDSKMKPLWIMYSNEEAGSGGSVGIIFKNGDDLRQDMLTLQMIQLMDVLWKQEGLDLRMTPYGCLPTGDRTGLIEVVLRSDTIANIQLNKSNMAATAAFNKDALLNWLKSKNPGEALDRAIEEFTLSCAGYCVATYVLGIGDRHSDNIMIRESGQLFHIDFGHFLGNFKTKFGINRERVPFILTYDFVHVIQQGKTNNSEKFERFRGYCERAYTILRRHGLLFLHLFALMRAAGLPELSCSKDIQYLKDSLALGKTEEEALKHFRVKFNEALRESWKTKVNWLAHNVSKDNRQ
As to the kind of experiment: Inhibition of PI3Kdelta (unknown origin) by HTRF assay. A general note: Time-resolved FRET reads energy transfer from a long-lived donor to a nearby acceptor.

Series [9] deals with Phosphatidylinositol 4,5-bisphosphate 3-kinase catalytic subunit gamma isoform (Homo sapiens, UniProt P48736). Briefly: Inhibition of PI3Kgamma (unknown origin) by HTRF assay. A digest of the protocol: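 Contract lab panel, end-point HTRF format with phosphatidylinositol 4,5-bisphosphate as substrate and 10 μM ATP. Ten-point curve, 3-fold serial dilutions starting at 1 μM. Reported as an apparent IC50 (IC50App).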

In series [10] the target is T1, Phosphatidylinositol 4,5-bisphosphate 3-kinase catalytic subunit beta isoform. Briefly: Inhibition of PI3Kbeta (unknown origin) by HTRF assay. A digest of the protocol: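 PI3Kβ tested in a 10-concentration curve, 3-fold serial dilution starting at 1 μM, at 10 μM ATP. Substrate phosphatidylinositol 4,5-bisphosphate, HTRF read-out. Value reported as apparent IC50 from an end-point assay.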

Series [11] concerns the target Phosphatidylinositol 4,5-bisphosphate 3-kinase catalytic subunit alpha isoform (Homo sapiens) (UniProt P42336). To be noted: SK-OV-3, 500 nM.
Series [12] has the same target. Conditions: SK-OV-3, 500 nM. The source holds these as a separate data set.
For series [13] the target is unchanged. To be noted: SK-OV-3, 1 to 1000 nM.

Chain of Phosphatidylinositol 4,5-bisphosphate 3-kinase catalytic subunit alpha isoform (Homo sapiens) (P42336 whole entry, canonical isoform): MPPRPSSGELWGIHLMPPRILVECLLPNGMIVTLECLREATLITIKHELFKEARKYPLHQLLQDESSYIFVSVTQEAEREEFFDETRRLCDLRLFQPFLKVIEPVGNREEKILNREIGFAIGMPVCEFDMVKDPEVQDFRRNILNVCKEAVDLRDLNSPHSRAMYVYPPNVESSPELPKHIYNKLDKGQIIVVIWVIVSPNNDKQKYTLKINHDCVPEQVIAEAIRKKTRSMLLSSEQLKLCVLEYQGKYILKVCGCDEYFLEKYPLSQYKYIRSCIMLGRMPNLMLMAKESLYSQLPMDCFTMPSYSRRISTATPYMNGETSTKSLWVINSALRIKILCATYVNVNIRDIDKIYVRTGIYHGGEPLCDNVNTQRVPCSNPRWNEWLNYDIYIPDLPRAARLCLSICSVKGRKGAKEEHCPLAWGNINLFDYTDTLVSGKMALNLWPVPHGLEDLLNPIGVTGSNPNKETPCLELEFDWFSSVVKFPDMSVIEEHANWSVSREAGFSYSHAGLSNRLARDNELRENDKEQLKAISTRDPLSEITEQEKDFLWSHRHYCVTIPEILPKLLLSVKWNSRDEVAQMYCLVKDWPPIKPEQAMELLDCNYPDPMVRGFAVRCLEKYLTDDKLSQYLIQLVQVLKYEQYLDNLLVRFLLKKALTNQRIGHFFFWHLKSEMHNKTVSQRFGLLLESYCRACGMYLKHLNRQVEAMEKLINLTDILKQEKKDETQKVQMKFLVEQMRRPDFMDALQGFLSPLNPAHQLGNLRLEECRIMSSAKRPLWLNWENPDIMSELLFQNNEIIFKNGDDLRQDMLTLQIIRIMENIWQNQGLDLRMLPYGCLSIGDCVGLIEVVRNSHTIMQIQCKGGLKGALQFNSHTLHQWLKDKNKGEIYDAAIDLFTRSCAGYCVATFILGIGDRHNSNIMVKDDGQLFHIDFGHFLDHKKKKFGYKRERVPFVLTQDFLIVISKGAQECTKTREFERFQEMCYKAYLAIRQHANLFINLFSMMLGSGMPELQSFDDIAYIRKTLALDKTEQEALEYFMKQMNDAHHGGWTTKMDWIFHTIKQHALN
Chain of Sphingosine kinase 1 (Q9NYA1 whole entry): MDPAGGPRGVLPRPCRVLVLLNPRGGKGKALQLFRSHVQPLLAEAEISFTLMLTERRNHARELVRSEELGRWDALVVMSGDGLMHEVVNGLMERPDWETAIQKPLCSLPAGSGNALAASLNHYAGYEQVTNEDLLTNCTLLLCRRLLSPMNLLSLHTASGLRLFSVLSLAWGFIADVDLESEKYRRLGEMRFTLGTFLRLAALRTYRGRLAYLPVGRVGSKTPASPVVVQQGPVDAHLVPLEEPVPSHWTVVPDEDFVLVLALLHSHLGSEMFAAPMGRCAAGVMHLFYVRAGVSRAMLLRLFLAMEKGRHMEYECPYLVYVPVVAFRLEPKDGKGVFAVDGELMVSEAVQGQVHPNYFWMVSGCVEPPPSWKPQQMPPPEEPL
Chain of Phosphatidylinositol 4-kinase alpha (P42356 whole entry): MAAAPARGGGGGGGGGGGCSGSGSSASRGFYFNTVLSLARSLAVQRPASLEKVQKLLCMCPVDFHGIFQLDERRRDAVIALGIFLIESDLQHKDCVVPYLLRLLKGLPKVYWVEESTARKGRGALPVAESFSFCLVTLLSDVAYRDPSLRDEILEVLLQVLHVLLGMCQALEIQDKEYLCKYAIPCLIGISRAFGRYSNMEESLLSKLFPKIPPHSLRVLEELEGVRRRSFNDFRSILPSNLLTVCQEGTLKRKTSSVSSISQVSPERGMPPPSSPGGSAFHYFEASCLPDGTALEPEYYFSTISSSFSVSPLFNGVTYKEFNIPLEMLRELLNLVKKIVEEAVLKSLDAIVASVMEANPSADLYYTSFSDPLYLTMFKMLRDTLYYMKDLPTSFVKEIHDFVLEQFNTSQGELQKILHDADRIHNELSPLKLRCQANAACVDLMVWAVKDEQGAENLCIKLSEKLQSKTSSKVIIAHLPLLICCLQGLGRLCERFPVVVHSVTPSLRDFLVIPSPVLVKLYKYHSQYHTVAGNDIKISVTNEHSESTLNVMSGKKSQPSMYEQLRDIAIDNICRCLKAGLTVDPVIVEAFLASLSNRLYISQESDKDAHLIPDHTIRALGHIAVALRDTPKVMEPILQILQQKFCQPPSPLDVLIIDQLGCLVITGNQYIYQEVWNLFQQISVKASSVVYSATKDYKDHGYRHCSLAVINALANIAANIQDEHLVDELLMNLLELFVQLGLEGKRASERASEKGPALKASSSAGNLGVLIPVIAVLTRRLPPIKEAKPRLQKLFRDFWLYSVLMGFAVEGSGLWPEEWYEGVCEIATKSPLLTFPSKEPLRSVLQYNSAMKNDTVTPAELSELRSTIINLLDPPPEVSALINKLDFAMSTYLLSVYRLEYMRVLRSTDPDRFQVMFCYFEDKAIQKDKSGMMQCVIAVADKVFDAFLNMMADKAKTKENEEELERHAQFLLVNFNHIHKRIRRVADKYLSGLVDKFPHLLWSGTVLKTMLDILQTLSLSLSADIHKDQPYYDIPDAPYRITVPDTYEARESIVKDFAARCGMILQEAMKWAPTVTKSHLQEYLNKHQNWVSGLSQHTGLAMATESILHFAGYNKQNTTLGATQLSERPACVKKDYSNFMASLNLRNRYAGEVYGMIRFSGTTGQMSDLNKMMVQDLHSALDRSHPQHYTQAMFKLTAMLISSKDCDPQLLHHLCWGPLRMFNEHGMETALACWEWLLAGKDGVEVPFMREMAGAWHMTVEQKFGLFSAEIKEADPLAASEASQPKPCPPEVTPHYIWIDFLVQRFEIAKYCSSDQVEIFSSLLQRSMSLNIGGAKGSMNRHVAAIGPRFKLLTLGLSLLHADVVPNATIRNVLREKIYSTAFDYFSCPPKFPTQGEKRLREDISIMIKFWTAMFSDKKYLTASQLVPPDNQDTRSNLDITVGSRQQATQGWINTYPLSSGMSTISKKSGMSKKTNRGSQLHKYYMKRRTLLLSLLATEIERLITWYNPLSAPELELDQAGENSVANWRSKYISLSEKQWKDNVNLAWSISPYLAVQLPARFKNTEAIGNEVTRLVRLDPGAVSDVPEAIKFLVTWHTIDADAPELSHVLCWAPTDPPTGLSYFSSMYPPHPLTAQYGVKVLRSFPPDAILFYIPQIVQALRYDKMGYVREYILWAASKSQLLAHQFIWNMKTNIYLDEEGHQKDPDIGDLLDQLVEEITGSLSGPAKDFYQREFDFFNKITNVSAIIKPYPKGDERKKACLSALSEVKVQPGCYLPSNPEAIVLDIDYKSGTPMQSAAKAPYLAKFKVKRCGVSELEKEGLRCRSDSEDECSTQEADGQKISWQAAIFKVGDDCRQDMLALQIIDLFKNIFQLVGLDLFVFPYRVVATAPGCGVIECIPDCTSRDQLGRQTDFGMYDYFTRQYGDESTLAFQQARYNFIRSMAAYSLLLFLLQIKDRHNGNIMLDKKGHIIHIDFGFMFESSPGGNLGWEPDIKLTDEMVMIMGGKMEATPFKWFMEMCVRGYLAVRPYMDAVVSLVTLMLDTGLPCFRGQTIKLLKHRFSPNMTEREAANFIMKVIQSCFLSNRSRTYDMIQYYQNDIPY

In the case of `CC(C)=CC(=O)CCC(=O)N1CCN(Cc2cc3nc(-c4cccc5[nH]ncc45)nc(N4CCOCC4)c3s2)CC1`, in series [1], the outcome was inactive. Further, the outcome in the series with Mus musculus [2] and in the series on Mus musculus [3] was Active. Further, the GI50 in the series with MCF7 came to 0.0547 µM; in the series with SK-OV-3, 0.0776 µM. For the same compound, the PPB entry with Plasma was “Not Active”. Further, the IC50 (against Sphingosine kinase 2; at Sphingosine kinase 1; in series [4]; in [5]; in series [6]; in [7]) was over 1 µM each time. Also, the figures for the IC50 in series [8], in [9] and in series [10] were 3.02 µM, 0.24 µM and 0.166 µM, respectively. Moreover, the inhibition result in [11] was “Active”.

Turning to `CS(=O)(=O)N1CCN(Cc2cc3nc(-c4cccc5[nH]ncc45)nc(N4CCOCC4)c3s2)CC1` [PICTILISIB], the GI50 is 0.0702 µM in the series with MCF7 and 0.148 µM with SK-OV-3. For the same compound, the inhibition entry in series [12] is “inactive”. Moreover, the inhibition entry in series [13] was “Active”.
